In ChEMBL document CHEMBL4017530, “Mind the Metal: A Fragment Library-Derived Zinc Impurity Binds the E2 Ubiquitin-Conjugating Enzyme Ube2T and Induces Structural Rearrangements” (J Med Chem, 2017) one finds Activity, Kd and inhibition data, which are given here for seven compounds.

For test [1], the system named is T1, Ubiquitin-conjugating enzyme E2 T (Homo sapiens), Q9NPD8 [C86K,K91R,K95R].
T1 sequence (whole entry): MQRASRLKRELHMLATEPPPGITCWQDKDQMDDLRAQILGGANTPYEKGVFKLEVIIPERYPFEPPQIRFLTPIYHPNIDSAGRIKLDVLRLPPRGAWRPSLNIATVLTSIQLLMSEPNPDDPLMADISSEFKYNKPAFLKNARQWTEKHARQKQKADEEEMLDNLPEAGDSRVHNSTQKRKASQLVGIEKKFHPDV
Put plainly: (§1) Binding affinity to N-terminally 6xHis-Smt3 tagged FANCL RING fused human Ube2T C86K/K91R/K95R mutant expressed in Escherichia coli by ITC method. The essentials: (§2)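 Titrations at 25 °C with stirring at 750 rpm in 100 mM Tris pH 8.0, 100 mM NaCl, 0.5 mM TCEP. Protein at approximately 50 μM. Titrant-into-buffer control used to correct for heat of dilution. Each titration repeated at least twice.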
For orientation: Isothermal titration calorimetry measures the heat released or taken up as one component is titrated into another.

Test [2] has the same test system. The experiment in a line: Binding affinity to N-terminally 6xHis-Smt3 tagged human Ube2T C86K/K91R/K95R mutant expressed in Escherichia coli by DSF method. Put shortly: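 Compound ranged from 5 μM to 5 mM. Samples heated from 25 to 95 °C at 1 °C/min with fluorescence read at each step. Melting temperature shift was the read-out.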
(In general: DSF heats the sample and reads unfolding from a dye or from intrinsic fluorescence.)

Test [3] shares this test system. Put plainly: Binding affinity to N-terminally 6xHis-Smt3 tagged Ub fused human Ube2T C86K/K91R/K95R mutant expressed in Escherichia coli at 1.5 mM by ITC method. The essentials:
as §2

Test [4] shares this test system. Put plainly: Binding affinity to biotin labeled Ube2T C86K/K91R/K95R mutant (unknown origin) assessed as association and dissociation response at 2 uM by biolayer interferometry analysis. The essentials: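 Bio-layer interferometry with compound at a lowest tested concentration of 2 μM. Association and dissociation responses were recorded.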
The target of test [5] is T2, Ubiquitin-conjugating enzyme E2 T (Homo sapiens, UniProt Q9NPD8, C86K/K91R/K95R). The description is as §1. The essentials:
as §2

The target of test [6] is T2, Ubiquitin-conjugating enzyme E2 T. Put plainly: Binding affinity to N-terminally 6xHis-Smt3 tagged human Ube2T C86K/K91R/K95R mutant expressed in Escherichia coli by ITC method. Put shortly: as §2
The target of test [7] is T3, Ubiquitin-conjugating enzyme E2 T (Homo sapiens) (UniProt Q9NPD8).
T3 sequence (whole entry): T1 sequence (whole entry) with K86C, R91K, R95K
The experiment in a line: Binding affinity to human 15N-labelled C-terminal flexible tail lacking Ube2T (1 to 154 residues) (unknown origin) at 500 uM by NMR spectrocopy. The essentials: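 [1H-15N]-HSQC spectra recorded on 50 μM 15N-Ube2T ΔC (residues 1-154) with compound added at 100, 300 and 500 μM. Read-out was weakening or loss of resonance peaks compared with the apo spectrum.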

Test [8] deals with T3, Ubiquitin-conjugating enzyme E2 T (Homo sapiens). Put plainly: Reversible binding affinity to human 15N-labelled C-terminal flexible tail lacking Ube2T (1 to 154 residues) at 100 to 500 uM measured after overnight dialysis by NMR spectrocopy. The essentials: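 HSQC on 50 μM 15N-Ube2T ΔC with compound at 100, 300 and 500 μM. Compound was then removed by overnight dialysis in 50 mM potassium phosphate pH 6.8, 85 mM NaCl, 1 mM DTT. HSQC recorded again and compared with the apo peak positions.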

The test system of test [9] is T1, Ubiquitin-conjugating enzyme E2 T (Homo sapiens), Q9NPD8 [C86K,K91R,K95R]. Put plainly: Binding affinity to N-terminally 6xHis-Smt3 tagged human Ube2T C86K/K91R/K95R mutant expressed in Escherichia coli in presence of EDTA by ITC method. Put shortly:
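ITC at 25 °C with stirring at 750 rpm, protein approx. 50 μM. Buffer was 100 mM Tris pH 8.0, 100 mM NaCl, 0.5 mM TCEP, plus 2 mM EDTA. Heat of dilution corrected by titrant-into-buffer control. Repeated at least twice.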

Test [10] addresses Ubiquitin-like modifier-activating enzyme 1 (Homo sapiens) (UniProt P22314). The experiment in a line: Inhibition of recombinant human E1 charging with ubiquitin at 20 to 100 uM after 10 mins in presence of ATP by coomassie staining based SDS PAGE analysis.

SMILES strings stand for the structures. Numbering of substitutions follows the chain as printed. Calls of active or inactive are those of the source. The rule behind the calls is not given here.

Sequence of Ubiquitin-like modifier-activating enzyme 1 (Homo sapiens) (P22314 whole entry, looked up): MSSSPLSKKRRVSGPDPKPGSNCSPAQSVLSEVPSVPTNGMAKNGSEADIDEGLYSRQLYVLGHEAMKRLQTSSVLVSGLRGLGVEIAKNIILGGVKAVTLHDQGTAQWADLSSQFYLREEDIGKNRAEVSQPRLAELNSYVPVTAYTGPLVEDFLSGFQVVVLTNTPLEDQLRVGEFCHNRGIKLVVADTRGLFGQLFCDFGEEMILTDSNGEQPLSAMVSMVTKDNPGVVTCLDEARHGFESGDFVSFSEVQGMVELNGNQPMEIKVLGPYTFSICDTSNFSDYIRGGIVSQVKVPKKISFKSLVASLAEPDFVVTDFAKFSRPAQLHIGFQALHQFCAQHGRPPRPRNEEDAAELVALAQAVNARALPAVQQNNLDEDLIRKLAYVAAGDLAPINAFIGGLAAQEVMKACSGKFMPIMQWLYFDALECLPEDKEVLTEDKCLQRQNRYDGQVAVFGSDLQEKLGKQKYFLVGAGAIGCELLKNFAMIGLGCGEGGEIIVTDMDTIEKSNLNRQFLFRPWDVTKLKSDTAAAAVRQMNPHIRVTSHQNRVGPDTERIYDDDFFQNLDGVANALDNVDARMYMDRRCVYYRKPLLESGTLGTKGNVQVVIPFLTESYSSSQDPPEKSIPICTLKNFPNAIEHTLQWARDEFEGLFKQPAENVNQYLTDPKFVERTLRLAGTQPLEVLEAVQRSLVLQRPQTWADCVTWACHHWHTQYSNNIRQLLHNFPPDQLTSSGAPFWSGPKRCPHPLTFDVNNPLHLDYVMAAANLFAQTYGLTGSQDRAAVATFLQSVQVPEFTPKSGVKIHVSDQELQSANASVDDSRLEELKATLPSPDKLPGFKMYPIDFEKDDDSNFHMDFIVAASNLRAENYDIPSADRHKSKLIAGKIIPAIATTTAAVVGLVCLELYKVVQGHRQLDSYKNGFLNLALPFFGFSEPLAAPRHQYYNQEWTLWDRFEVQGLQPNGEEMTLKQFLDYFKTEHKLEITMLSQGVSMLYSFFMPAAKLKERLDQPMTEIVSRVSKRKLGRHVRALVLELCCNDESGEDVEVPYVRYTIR

For the compound `N=C(N)c1ccc(N2CCCCC2)nc1`, the outcome in [1] and in [2] was inactive.

For `N=C(N)c1ccc(-n2cccn2)nc1`, the Activity entry in [2] was “Dose-dependent effect”.

One may read the Kd as the equilibrium constant for the complex coming apart. Low values mean a tighter complex, high ones a looser complex. As for `Cc1cc(C)n(-c2ccc(C(=N)N)cn2)n1`, the outcome in test [3] and in test [9] was inactive. The result in test [4], in test [7] and in [8] was Active. Also, the equilibrium dissociation constant (Kd) stood at 21.3 µM in test [5] and 17.7 µM in test [6]. In addition, the inhibition result in test [10] is “inactive”. Further, in test [2], the Activity entry was “Dose-dependent effect”.

In the case of `N=C(N)c1ccc(N2CCCC2)nc1`, the Activity result in [2] was “Dose-dependent effect”.

As for `CC1CCN(c2ccc(C(=N)N)cn2)C1` (stereo not drawn), the outcome in test [1] and in test [2] was inactive.

The compound `[Cl-].[Cl-].[Zn+2]` [ZINC CHLORIDE] showed an equilibrium dissociation constant (Kd) in [6] of 15.7 µM.

On to `CC1CCCN1c1ccc(C(=N)N)cn1` (stereo not drawn), for which the result in [1] and in test [2] was inactive.
